Assay [1] is filed under the species Homo sapiens. The assay can be described thus: Selectivity index, ratio of IC50 for human recombinant His-tagged c-Kit cytoplasmic domain (544 to 976 residues) expressed in baculovirus expression system using Ser/Thr 6 peptide as substrate after 1 hr in presence of 300 uM ATP by FRET based Z'-LYTE assay to IC50 for recombinant human GST-tagged DDR1 catalytic domain (440 to 876 residues) expressed in baculovirus expression system using Fluorescein-poly GAT as substrate incubated for 1 hr in presence of ATP by LanthaScreen Eu kinase assay. The essentials:
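Ratio of c-Kit IC50 to DDR1 IC50. c-Kit was measured by FRET-based Z′-Lyte assay and DDR1 by LanthaScreen Eu kinase assay. Each IC50 is the mean of three independent experiments, with variation <20%.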
(In general: In TR-FRET formats the signal depends on donor and acceptor labels being close together.)

Assay [2] addresses T1, Discoidin domain-containing receptor 2 (Homo sapiens, UniProt Q16832).
T1 sequence (Q16832 whole entry): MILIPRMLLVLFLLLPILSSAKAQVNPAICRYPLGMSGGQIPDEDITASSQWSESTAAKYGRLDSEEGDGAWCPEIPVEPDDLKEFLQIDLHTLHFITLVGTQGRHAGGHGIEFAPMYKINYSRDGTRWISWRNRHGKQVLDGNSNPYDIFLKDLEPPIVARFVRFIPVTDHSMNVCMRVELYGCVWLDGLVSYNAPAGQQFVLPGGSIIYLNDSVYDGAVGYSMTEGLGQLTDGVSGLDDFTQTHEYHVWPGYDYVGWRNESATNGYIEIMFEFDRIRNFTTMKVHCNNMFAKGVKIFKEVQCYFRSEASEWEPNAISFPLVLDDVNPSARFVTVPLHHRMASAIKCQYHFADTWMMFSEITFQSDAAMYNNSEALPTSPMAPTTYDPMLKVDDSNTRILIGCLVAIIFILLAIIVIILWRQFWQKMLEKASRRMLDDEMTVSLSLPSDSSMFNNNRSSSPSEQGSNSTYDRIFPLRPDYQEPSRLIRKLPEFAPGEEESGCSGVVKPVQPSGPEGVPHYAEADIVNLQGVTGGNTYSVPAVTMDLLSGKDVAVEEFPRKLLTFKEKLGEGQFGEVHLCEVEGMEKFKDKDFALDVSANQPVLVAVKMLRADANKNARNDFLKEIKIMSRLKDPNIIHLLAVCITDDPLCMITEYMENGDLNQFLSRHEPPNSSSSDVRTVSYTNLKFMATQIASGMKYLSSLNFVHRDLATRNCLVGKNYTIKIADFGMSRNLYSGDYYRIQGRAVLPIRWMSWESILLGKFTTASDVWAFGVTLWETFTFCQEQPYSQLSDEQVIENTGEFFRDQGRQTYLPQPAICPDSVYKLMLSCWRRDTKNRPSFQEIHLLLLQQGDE
In words: Inhibition of recombinant human GST-tagged DDR2 cytoplasmic domain (427 to 855 residues) expressed in baculovirus expression system using Fluorescein-poly GAT as substrate incubated for 1 hr in presence of ATP by LanthaScreen Eu kinase assay. The essentials: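 LanthaScreen Eu kinase assay for DDR2; IC50 values are means of three independent experiments, variations <20%.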

Assay [3] concerns the target T2, Epithelial discoidin domain-containing receptor 1 (Homo sapiens, UniProt Q08345). In words: Inhibition of human wild type partial length DDR1 (R565 to V876 residues) expressed in bacterial expression system assessed as residual enzyme activity at 200 nM after 1 hr by Kinomescan method relative to control.
The species entered for assay [4] is Homo sapiens. The assay can be described thus: Selectivity index, ratio of IC50 for human recombinant full length His-tagged Bcr-Abl expressed in baculovirus expression system using tyrosine-2 peptide as substrate after 1 hr in presence of […] ATP by FRET based Z'-LYTE assay to IC50 for recombinant human GST-tagged DDR1 catalytic domain (440 to 876 residues) expressed in baculovirus expression system using Fluorescein-poly GAT as substrate incubated for 1 hr in presence of ATP by LanthaScreen Eu kinase assay. The essentials:
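Ratio of Bcr-Abl IC50 to DDR1 IC50. Bcr-Abl was measured by FRET-based Z′-Lyte assay and DDR1 by LanthaScreen Eu kinase assay. Each IC50 is the mean of three independent experiments, with variation <20%.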

In assay [5] the target is T2, Epithelial discoidin domain-containing receptor 1. In words: Inhibition of recombinant human GST-tagged DDR1 catalytic domain (440 to 876 residues) expressed in baculovirus expression system using Fluorescein-poly GAT as substrate incubated for 1 hr in presence of ATP by LanthaScreen Eu kinase assay.
A further assay deals with Bcr/Abl fusion protein (Homo sapiens, UniProt P00519). The assay can be described thus: Inhibition of human recombinant full length His-tagged Bcr-Abl expressed in baculovirus expression system using tyrosine-2 peptide as substrate after 1 hr in presence of […] ATP by FRET based Z'-LYTE assay. The essentials:
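FRET-based Z′-Lyte kinase assay for Bcr-Abl; IC50 values are means of three independent experiments, variations <20%.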

Assay [6] deals with T3, Discoidin domain-containing receptor 2 (Homo sapiens) (UniProt Q16832).
T3 sequence (whole entry): T1 sequence (Q16832 whole entry)
In words: Inhibition of wild type human partial length DDR2 (V555 to E855 residues) expressed in mammalian expression system assessed as residual enzyme activity at 200 nM after 1 hr by Kinomescan method relative to control.

Assay [7] deals with T1, Discoidin domain-containing receptor 2. The assay can be described thus: Binding affinity to wild type human partial length DDR2 (V555 to E855 residues) expressed in mammalian expression system after 1 hr by Kinomescan method. The essentials:
(§1)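 KINOMEscan binding; Kd determined for DDR1 and the off-target kinases DDR2, CAMK1D, CLK4 and TTK.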

The target of assay [8] is T4, Dual specificity protein kinase CLK4 (Homo sapiens, UniProt Q9HAZ1). The assay can be described thus: Binding affinity to wild-type human partial length CLK4 (R135 to K481 residues) expressed in bacterial expression system after 1 hr by Kinomescan method. The procedure, abridged: as §1
Target sequence in this assay (Q9HAZ1 whole entry, the tested form may be a part): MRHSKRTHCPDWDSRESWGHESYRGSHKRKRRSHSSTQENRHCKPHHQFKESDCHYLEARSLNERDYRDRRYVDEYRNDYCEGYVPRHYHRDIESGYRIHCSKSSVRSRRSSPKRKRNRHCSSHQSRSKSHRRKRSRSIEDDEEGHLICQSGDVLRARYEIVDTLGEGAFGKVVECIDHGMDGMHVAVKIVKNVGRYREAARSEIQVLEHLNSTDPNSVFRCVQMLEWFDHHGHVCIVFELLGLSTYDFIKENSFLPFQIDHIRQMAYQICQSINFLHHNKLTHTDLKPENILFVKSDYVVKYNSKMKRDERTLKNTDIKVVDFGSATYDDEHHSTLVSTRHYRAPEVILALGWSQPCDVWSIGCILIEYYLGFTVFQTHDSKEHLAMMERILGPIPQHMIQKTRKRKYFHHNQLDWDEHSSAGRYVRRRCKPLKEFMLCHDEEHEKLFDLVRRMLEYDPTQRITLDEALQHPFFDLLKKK
For assay [9], the target named is T4, Dual specificity protein kinase CLK4. In words: Inhibition of wild-type human partial length CLK4 (R135 to K481 residues) expressed in bacterial expression system assessed as enzyme residual activity at 200 nM after 1 hr by Kinomescan method relative to control.
Target sequence in this assay (Q9HAZ1 whole entry, looked up, the tested form may be a part): as the sequence (Q9HAZ1 whole entry, the tested form may be a part) above
Assay [10] is filed under the species Homo sapiens. In words: Selectivity index, ratio of IC50 for recombinant human GST-tagged DDR2 cytoplasmic domain (427 to 855 residues) expressed in baculovirus expression system to IC50 for recombinant human GST-tagged DDR1 catalytic domain (440 to 876 residues) expressed in baculovirus expression system using Fluorescein-poly GAT as substrate incubated for 1 hr in presence of ATP by LanthaScreen Eu kinase assay. The procedure, abridged: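 Ratio of DDR2 IC50 to DDR1 IC50. Both kinases were measured by LanthaScreen Eu kinase assay. Each IC50 is the mean of three independent experiments, with variation <20%.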

The subject of the next assay is NCI-H1299. In words: Antiinvasive activity against human H1299 cells at 1.25 uM after 24 hrs by crystal violet staining based transwell assay relative to control. Type of assay: functional. The note with it: NCI-H1299, 24 h. The procedure, abridged: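 H1299 NSCLC cells; transwell invasion assay over 24 h with compound at 1.25, 2.5 and 5.0 μM; invasion expressed relative to blank control.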

Structures are written as SMILES.

T2 sequence (Q08345 whole entry, the tested form may be a part): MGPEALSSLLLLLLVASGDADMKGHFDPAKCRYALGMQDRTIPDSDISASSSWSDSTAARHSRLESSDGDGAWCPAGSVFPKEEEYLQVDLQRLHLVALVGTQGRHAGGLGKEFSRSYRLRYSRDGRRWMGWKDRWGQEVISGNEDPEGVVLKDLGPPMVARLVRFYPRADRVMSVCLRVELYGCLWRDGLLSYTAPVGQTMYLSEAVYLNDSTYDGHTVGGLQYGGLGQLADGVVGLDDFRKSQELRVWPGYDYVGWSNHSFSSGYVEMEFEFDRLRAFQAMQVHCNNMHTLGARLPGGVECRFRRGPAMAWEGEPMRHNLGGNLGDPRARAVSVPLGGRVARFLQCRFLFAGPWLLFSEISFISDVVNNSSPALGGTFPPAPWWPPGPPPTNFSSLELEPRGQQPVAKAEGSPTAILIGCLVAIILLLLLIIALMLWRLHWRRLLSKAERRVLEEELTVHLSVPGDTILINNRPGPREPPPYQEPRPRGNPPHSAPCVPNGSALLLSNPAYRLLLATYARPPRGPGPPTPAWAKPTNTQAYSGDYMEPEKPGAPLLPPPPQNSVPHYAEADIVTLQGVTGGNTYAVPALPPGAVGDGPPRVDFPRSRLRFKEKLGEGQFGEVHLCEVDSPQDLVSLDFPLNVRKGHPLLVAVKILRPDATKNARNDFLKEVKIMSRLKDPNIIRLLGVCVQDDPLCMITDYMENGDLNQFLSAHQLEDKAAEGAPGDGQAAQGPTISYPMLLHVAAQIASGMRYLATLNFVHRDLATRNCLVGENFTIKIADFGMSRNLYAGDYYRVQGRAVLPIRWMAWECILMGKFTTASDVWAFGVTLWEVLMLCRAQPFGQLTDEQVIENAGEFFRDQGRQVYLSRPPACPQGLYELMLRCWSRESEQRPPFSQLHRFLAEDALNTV
Sequence of Bcr/Abl fusion protein (P00519 whole entry, the tested form may be a part): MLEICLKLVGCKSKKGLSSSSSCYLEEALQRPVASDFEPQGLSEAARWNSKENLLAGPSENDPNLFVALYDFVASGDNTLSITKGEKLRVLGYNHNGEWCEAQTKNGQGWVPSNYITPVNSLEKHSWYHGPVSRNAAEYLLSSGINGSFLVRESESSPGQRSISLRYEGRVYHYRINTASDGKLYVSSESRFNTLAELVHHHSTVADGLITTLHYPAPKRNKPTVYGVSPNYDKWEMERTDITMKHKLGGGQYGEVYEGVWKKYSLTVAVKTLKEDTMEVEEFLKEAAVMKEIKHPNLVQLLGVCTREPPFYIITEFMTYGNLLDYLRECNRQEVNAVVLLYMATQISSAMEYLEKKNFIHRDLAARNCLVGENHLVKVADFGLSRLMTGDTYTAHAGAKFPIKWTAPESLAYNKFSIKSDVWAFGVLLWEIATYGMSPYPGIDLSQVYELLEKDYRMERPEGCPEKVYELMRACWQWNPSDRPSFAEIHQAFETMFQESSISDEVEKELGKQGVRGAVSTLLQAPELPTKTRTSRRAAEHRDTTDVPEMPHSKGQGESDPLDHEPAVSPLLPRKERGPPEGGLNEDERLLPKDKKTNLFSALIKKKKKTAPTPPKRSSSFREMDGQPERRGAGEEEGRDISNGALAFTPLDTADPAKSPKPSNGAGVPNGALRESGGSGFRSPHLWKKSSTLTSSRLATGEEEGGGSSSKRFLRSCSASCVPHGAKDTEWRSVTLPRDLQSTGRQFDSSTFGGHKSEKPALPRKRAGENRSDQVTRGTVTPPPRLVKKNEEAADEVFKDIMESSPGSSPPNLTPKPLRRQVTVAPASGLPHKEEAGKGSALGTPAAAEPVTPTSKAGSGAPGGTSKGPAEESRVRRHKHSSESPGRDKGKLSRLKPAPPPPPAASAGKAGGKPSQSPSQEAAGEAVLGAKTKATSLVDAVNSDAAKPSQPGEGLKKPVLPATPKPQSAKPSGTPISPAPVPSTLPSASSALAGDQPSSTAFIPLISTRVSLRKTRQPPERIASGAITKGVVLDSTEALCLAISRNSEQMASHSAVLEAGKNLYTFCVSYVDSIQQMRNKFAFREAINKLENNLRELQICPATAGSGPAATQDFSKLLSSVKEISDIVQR
Sequence of Bcr/Abl fusion protein (P11274 whole entry, further chain, the tested form may be a part): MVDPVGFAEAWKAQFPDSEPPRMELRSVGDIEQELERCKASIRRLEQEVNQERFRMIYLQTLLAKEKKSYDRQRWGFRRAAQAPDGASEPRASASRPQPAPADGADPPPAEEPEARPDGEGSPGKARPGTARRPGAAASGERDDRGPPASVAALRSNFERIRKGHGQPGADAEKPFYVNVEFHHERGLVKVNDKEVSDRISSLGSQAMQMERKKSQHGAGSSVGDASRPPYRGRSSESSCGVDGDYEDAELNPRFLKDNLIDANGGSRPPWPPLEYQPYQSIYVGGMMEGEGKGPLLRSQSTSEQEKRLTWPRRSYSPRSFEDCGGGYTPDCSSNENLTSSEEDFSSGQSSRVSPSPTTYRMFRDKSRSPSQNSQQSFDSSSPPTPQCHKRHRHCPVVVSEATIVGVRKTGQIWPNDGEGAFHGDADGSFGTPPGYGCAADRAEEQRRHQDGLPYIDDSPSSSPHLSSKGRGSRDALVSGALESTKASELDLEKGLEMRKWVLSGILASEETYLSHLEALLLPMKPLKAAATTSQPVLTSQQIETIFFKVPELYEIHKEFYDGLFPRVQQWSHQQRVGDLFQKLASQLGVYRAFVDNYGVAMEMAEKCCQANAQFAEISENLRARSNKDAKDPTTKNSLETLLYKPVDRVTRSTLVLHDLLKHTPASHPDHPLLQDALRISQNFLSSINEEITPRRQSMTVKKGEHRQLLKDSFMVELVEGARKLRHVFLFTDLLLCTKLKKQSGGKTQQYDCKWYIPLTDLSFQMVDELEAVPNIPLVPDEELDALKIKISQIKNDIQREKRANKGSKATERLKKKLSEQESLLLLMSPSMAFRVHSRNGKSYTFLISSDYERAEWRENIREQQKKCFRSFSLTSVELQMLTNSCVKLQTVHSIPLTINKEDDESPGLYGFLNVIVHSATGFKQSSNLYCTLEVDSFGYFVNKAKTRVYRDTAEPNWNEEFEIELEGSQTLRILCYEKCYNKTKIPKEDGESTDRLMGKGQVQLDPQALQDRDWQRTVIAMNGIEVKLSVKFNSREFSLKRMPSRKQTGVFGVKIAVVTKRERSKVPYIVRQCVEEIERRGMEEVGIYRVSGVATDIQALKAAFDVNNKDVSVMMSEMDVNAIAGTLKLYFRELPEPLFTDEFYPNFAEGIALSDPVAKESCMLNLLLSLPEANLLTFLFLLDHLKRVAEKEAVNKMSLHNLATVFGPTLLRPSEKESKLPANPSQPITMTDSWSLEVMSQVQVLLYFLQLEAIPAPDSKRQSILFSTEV

One may read the IC50 as the concentration that gives 50% inhibition. In general, Kd refers to a measure of binding affinity in units of concentration. Lower therefore signals higher affinity. A word on the inhibition: it is the percentage by which the read-out fell short of the control. A high value points to a response far below the control. For `CCc1ccc(C(=O)Nc2cc(F)cc(C(F)(F)F)c2)cc1-c1cc(C)cc(-c2cnc3cnccn23)c1`, the Ratio IC50 in the assay listed under Homo sapiens [1] came out at 420; in the assay filed under Homo sapiens [4], 420; in the assay listed under Homo sapiens [10], 73. Also, the IC50 in assay [2] is 1740 nM; in [5], 23.8 nM; on Bcr/Abl fusion protein, greater than 10000 nM. The Activity in [3] came to 0%; in assay [6] it was 15%; in assay [9] it was 1.8%. Moreover, the Kd was 86 nM in assay [7] and greater than 1000 nM in assay [8]. The same compound registered an inhibition at 1.25 µM with NCI-H1299 of 17%.

These data come from ChEMBL document CHEMBL4342493, “Design and Optimization of 3'-(Imidazo[1,2-a]pyrazin-3-yl)-[1,1'-biphenyl]-3-carboxamides as Selective DDR1 Inhibitors” (ACS Med Chem Lett, 2020).
